Key:
Assay type in all cases: functional
Salmonella typhimurium [1] = assay: Antimicrobial activity against Salmonella enterica subsp. enterica serovar Typhimurium ATCC 14028 assessed as growth inhibition rate at 24 mg/l after 72 hr by spectrophotometry; conditions: ATCC 14028, 72 h, read-out: GI
Method in brief: (§1)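 Salmonella Typhimurium ATCC 14028 grown in nutrient broth at 30 °C, precultured 24 h, then subcultured 1:100 for 18 h before testing. Single volatile compounds (>95% pure) were added. OD was read every 24 h over 72 h in a Bioscreen C, with 10% Tween 80 as the comparison control.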

Salmonella typhimurium [2] = assay: Antimicrobial activity against Salmonella enterica subsp. enterica serovar Typhimurium ATCC 14028 assessed as growth inhibition rate at 2.4 mg/l after 72 hr by spectrophotometry; conditions: ATCC 14028, 72 h, read-out: GI; method in brief: as §1
Salmonella typhimurium [3] = assay: Antimicrobial activity against Salmonella enterica subsp. enterica serovar Typhimurium ATCC 14028 assessed as growth inhibition rate at 0.24 mg/l after 72 hr by spectrophotometry; conditions: ATCC 14028, 72 h, read-out: GI; method in brief: as §1
Salmonella typhimurium [4] = assay: Antimicrobial activity against Salmonella enterica subsp. enterica serovar Typhimurium ATCC 14028 assessed as growth inhibition rate at 0.03 mg/l after 72 hr by spectrophotometry; conditions: ATCC 14028, 72 h, read-out: GI; method in brief: as §1
Bacillus cereus [5] = assay: Antimicrobial activity against Bacillus cereus ATCC 11778 assessed as growth inhibition rate at 24 mg/l after 72 hr by spectrophotometry; conditions: ATCC 11778, 72 h, read-out: GI
Method in brief: (§2)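 Pure volatile compounds (purity >95%; one at 90%) were tested against B. cereus ATCC 11778. The strain was grown at 30 °C in nutrient broth for 24 h, then subcultured for 18 h. Optical density was read in a Bioscreen C every 24 h for 72 h, with 10% Tween 80 as the control.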

Bacillus cereus [6] = assay: Antimicrobial activity against Bacillus cereus ATCC 11778 assessed as growth inhibition rate at 2.4 mg/l after 72 hr by spectrophotometry; conditions: ATCC 11778, 72 h, read-out: GI; method in brief: as §2
Bacillus cereus [7] = assay: Antimicrobial activity against Bacillus cereus ATCC 11778 assessed as growth inhibition rate at 0.24 mg/l after 72 hr by spectrophotometry; conditions: ATCC 11778, 72 h, read-out: GI; method in brief: as §2
Bacillus cereus [8] = assay: Antimicrobial activity against Bacillus cereus ATCC 11778 assessed as growth inhibition rate at 0.03 mg/l after 72 hr by spectrophotometry; conditions: ATCC 11778, 72 h, read-out: GI; method in brief: as §2
Bacillus cereus [9] = assay: Antimicrobial activity against Bacillus cereus ATCC 11778 assessed as growth inhibition rate at 1.2 mg/l after 72 hr by spectrophotometry; conditions: ATCC 11778, 72 h, read-out: GI
Method in brief: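 Pure volatile compounds (>95% purity; 2,4-heptadienal 90%) identified in the leaf extract were tested against B. cereus ATCC 11778 in nutrient broth at 30 °C. The inoculum was grown 24 h, then subcultured (0.1 mL into 9.9 mL) for 18 h. Optical density was read in a Bioscreen C every 24 h for 72 h against a 10% Tween 80 control.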

Staphylococcus aureus [10] = assay: Antimicrobial activity against Staphylococcus aureus ATCC 25923 assessed as growth inhibition rate at 1.2 mg/l after 72 hr by spectrophotometry; conditions: ATCC 25923, 72 h, read-out: GI
Method in brief: (§3)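 Authentic volatiles (>95% purity; 2,4-heptadienal 90%) tested against 18 h subcultures. Growth media: E. coli O157:H7 and S. aureus in tryptic soy broth at 37 °C; L. monocytogenes in tryptic soy broth at 30 °C; V. parahaemolyticus in tryptic soy broth + 3% NaCl at 37 °C; S. typhimurium in nutrient broth at 30 °C. Bioscreen C OD every 24 h for 72 h versus 10% Tween 80 control.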

Listeria monocytogenes [11] = assay: Antimicrobial activity against Listeria monocytogenes ATCC 19111 assessed as growth inhibition rate at 12 mg/l after 72 hr by spectrophotometry; conditions: ATCC 19111, 72 h, read-out: GI
Method in brief: (§4)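 L. monocytogenes was grown at 30 °C in tryptic soy broth, subcultured for 18 h, and exposed to pure volatile compounds (>95% purity). Growth was followed by Bioscreen C optical density every 24 h for 72 h against a 10% Tween 80 control.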

Escherichia coli [12] = assay: Antimicrobial activity against Escherichia coli O157:H7 ATCC 43894 assessed as growth inhibition rate at 24 mg/l after 72 hr by spectrophotometry; conditions: O157:H7 ATCC 43894, 72 h, read-out: GI
Escherichia coli [13] = assay: Antimicrobial activity against Escherichia coli O157:H7 ATCC 43894 assessed as growth inhibition rate at 2.4 mg/l after 72 hr by spectrophotometry; conditions: O157:H7 ATCC 43894, 72 h, read-out: GI
Escherichia coli [14] = assay: Antimicrobial activity against Escherichia coli O157:H7 ATCC 43894 assessed as growth inhibition rate at 0.24 mg/l after 72 hr by spectrophotometry; conditions: O157:H7 ATCC 43894, 72 h, read-out: GI
Escherichia coli [15] = assay: Antimicrobial activity against Escherichia coli O157:H7 ATCC 43894 assessed as growth inhibition rate at 0.03 mg/l after 72 hr by spectrophotometry; conditions: O157:H7 ATCC 43894, 72 h, read-out: GI
Staphylococcus aureus [16] = assay: Antimicrobial activity against Staphylococcus aureus ATCC 25923 assessed as growth inhibition rate at 0.24 mg/l after 72 hr by spectrophotometry; conditions: ATCC 25923, 72 h, read-out: GI
Staphylococcus aureus [17] = assay: Antimicrobial activity against Staphylococcus aureus ATCC 25923 assessed as growth inhibition rate at 0.03 mg/l after 72 hr by spectrophotometry; conditions: ATCC 25923, 72 h, read-out: GI
Vibrio parahaemolyticus [18] = assay: Antimicrobial activity against Vibrio parahaemolyticus ATCC 33844 assessed as growth inhibition rate at 12 mg/l after 72 hr by spectrophotometry; conditions: ATCC 33844, 72 h, read-out: GI
Staphylococcus aureus [19] = assay: Antimicrobial activity against Staphylococcus aureus ATCC 25923 assessed as growth inhibition rate at 24 mg/l after 72 hr by spectrophotometry; conditions: ATCC 25923, 72 h, read-out: GI
Staphylococcus aureus [20] = assay: Antimicrobial activity against Staphylococcus aureus ATCC 25923 assessed as growth inhibition rate at 2.4 mg/l after 72 hr by spectrophotometry; conditions: ATCC 25923, 72 h, read-out: GI
Vibrio parahaemolyticus [21] = assay: Antimicrobial activity against Vibrio parahaemolyticus ATCC 33844 assessed as growth inhibition rate at 1.2 mg/l after 72 hr by spectrophotometry; conditions: ATCC 33844, 72 h, read-out: GI; method in brief: as §3
Salmonella typhimurium [22] = assay: Antimicrobial activity against Salmonella enterica subsp. enterica serovar Typhimurium ATCC 14028 assessed as growth inhibition rate at 12 mg/l after 72 hr by spectrophotometry; conditions: ATCC 14028, 72 h, read-out: GI; method in brief: as §1
Listeria monocytogenes [23] = assay: Antimicrobial activity against Listeria monocytogenes ATCC 19111 assessed as growth inhibition rate at 1.2 mg/l after 72 hr by spectrophotometry; conditions: ATCC 19111, 72 h, read-out: GI; method in brief: as §3
Escherichia coli [24] = assay: Antimicrobial activity against Escherichia coli O157:H7 ATCC 43894 assessed as growth inhibition rate at 12 mg/l after 72 hr by spectrophotometry; conditions: O157:H7 ATCC 43894, 72 h, read-out: GI
Escherichia coli [25] = assay: Antimicrobial activity against Escherichia coli O157:H7 ATCC 43894 assessed as growth inhibition rate at 1.2 mg/l after 72 hr by spectrophotometry; conditions: O157:H7 ATCC 43894, 72 h, read-out: GI
Staphylococcus aureus [26] = assay: Antimicrobial activity against Staphylococcus aureus ATCC 25923 assessed as growth inhibition rate at 12 mg/l after 72 hr by spectrophotometry; conditions: ATCC 25923, 72 h, read-out: GI
Listeria monocytogenes [27] = assay: Antimicrobial activity against Listeria monocytogenes ATCC 19111 assessed as growth inhibition rate at 24 mg/l after 72 hr by spectrophotometry; conditions: ATCC 19111, 72 h, read-out: GI; method in brief: as §4
Listeria monocytogenes [28] = assay: Antimicrobial activity against Listeria monocytogenes ATCC 19111 assessed as growth inhibition rate at 2.4 mg/l after 72 hr by spectrophotometry; conditions: ATCC 19111, 72 h, read-out: GI; method in brief: as §4
Listeria monocytogenes [29] = assay: Antimicrobial activity against Listeria monocytogenes ATCC 19111 assessed as growth inhibition rate at 0.24 mg/l after 72 hr by spectrophotometry; conditions: ATCC 19111, 72 h, read-out: GI; method in brief: as §4
Listeria monocytogenes [30] = assay: Antimicrobial activity against Listeria monocytogenes ATCC 19111 assessed as growth inhibition rate at 0.03 mg/l after 72 hr by spectrophotometry; conditions: ATCC 19111, 72 h, read-out: GI; method in brief: as §4
Vibrio parahaemolyticus [31] = assay: Antimicrobial activity against Vibrio parahaemolyticus ATCC 33844 assessed as growth inhibition rate at 24 mg/l after 72 hr by spectrophotometry; conditions: ATCC 33844, 72 h, read-out: GI
Vibrio parahaemolyticus [32] = assay: Antimicrobial activity against Vibrio parahaemolyticus ATCC 33844 assessed as growth inhibition rate at 2.4 mg/l after 72 hr by spectrophotometry; conditions: ATCC 33844, 72 h, read-out: GI
Vibrio parahaemolyticus [33] = assay: Antimicrobial activity against Vibrio parahaemolyticus ATCC 33844 assessed as growth inhibition rate at 0.24 mg/l after 72 hr by spectrophotometry; conditions: ATCC 33844, 72 h, read-out: GI
Vibrio parahaemolyticus [34] = assay: Antimicrobial activity against Vibrio parahaemolyticus ATCC 33844 assessed as growth inhibition rate at 0.03 mg/l after 72 hr by spectrophotometry; conditions: ATCC 33844, 72 h, read-out: GI
Salmonella typhimurium [35] = assay: Antimicrobial activity against Salmonella enterica subsp. enterica serovar Typhimurium ATCC 14028 assessed as growth inhibition rate at 1.2 mg/l after 72 hr by spectrophotometry; conditions: ATCC 14028, 72 h, read-out: GI; method in brief: as §3
Bacillus cereus [36] = assay: Antimicrobial activity against Bacillus cereus ATCC 11778 assessed as growth inhibition rate at 12 mg/l after 72 hr by spectrophotometry; conditions: ATCC 11778, 72 h, read-out: GI; method in brief: as §2

C[C@@H]1CC[C@@H]2[C@@H]1[C@H]1[C@@H](CC[C@]2(C)O)C1(C)C [(-)-EPIGLOBULOL]
inhibition of growth at 24 µg/mL (Salmonella typhimurium [1]): 58.1% | inhibition of growth at 2.4 µg/mL (Salmonella typhimurium [2]): 4.9% | inhibition of growth at 0.24 µg/mL (Salmonella typhimurium [3]): 3.9% | inhibition of growth at 0.03 µg/mL (Salmonella typhimurium [4]): 2.2% | inhibition of growth at 24 µg/mL (Bacillus cereus [5]): 95.7% | inhibition of growth at 2.4 µg/mL (Bacillus cereus [6]): 18.6% | inhibition of growth at 0.24 µg/mL (Bacillus cereus [7]): 8.2% | inhibition of growth at 0.03 µg/mL (Bacillus cereus [8]): 0.6% | inhibition of growth at 1.2 µg/mL (Bacillus cereus [9]): 13.9% | inhibition of growth at 1.2 µg/mL (Staphylococcus aureus [10]): 5.8% | inhibition of growth at 12 µg/mL (Listeria monocytogenes [11]): 92% | inhibition of growth at 24 µg/mL (Escherichia coli [12]): 26.3% | inhibition of growth at 2.4 µg/mL (Escherichia coli [13]): 2.1% | inhibition of growth at 0.24 µg/mL (Escherichia coli [14]): 0.7% | inhibition of growth at 0.03 µg/mL (Escherichia coli [15]): 0.3% | inhibition of growth at 0.24 µg/mL (Staphylococcus aureus [16]): 2.6% | inhibition of growth at 0.03 µg/mL (Staphylococcus aureus [17]): 1.7% | inhibition of growth at 12 µg/mL (Vibrio parahaemolyticus [18]): 61.2% | inhibition of growth at 24 µg/mL (Staphylococcus aureus [19]): 99.6% | inhibition of growth at 2.4 µg/mL (Staphylococcus aureus [20]): 5.9% | inhibition of growth at 1.2 µg/mL (Vibrio parahaemolyticus [21]): 11.1% | inhibition of growth at 12 µg/mL (Salmonella typhimurium [22]): 39.1% | inhibition of growth at 1.2 µg/mL (Listeria monocytogenes [23]): 8.2% | inhibition of growth at 12 µg/mL (Escherichia coli [24]): 22.6% | inhibition of growth at 1.2 µg/mL (Escherichia coli [25]): 0.9% | inhibition of growth at 12 µg/mL (Staphylococcus aureus [26]): 99.4% | inhibition of growth at 24 µg/mL (Listeria monocytogenes [27]): 94.3% | inhibition of growth at 2.4 µg/mL (Listeria monocytogenes [28]): 10.1% | inhibition of growth at 0.24 µg/mL (Listeria monocytogenes [29]): 6.1% | inhibition of growth at 0.03 µg/mL (Listeria monocytogenes [30]): 5.8% | inhibition of growth at 24 µg/mL (Vibrio parahaemolyticus [31]): 65.8% | inhibition of growth at 2.4 µg/mL (Vibrio parahaemolyticus [32]): 11.7% | inhibition of growth at 0.24 µg/mL (Vibrio parahaemolyticus [33]): 11.4% | inhibition of growth at 0.03 µg/mL (Vibrio parahaemolyticus [34]): 3.1% | inhibition of growth at 1.2 µg/mL (Salmonella typhimurium [35]): 4.4% | inhibition of growth at 12 µg/mL (Bacillus cereus [36]): 63.6%

— ChEMBL document CHEMBL3046951, “Volatile constituents from the leaves of Callicarpa japonica Thunb. and their antibacterial activities” (2004)
